# SIAE primary – blocks human sialic acid acetylesterase | Q9HAT2 | SIAE FP-Rh probe binding, fluorescence polarization | inhibition, % at 9.66 µM | hit rate 0.69% among 370,000;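 active = inhibition above a cutoff: mean of compounds within the control limits plus 3 SD of those, cut at about 17% in these data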;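 note: 0% = plate median of compound wells and 100% = probe without SIAE protein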
# PRMT1 inh – blocks human protein arginine methyltransferase 1; Q99873; recombinant PRMT1, activity-based probe fluorescence polarization; inhibition, % at 2.79 µM; hit rate 1.3% among 370,000; AID 652257;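 active = inhibition above about 21% made by adding two undisclosed values, limit read from the data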
# Target sequence (Q99873 whole entry, looked up): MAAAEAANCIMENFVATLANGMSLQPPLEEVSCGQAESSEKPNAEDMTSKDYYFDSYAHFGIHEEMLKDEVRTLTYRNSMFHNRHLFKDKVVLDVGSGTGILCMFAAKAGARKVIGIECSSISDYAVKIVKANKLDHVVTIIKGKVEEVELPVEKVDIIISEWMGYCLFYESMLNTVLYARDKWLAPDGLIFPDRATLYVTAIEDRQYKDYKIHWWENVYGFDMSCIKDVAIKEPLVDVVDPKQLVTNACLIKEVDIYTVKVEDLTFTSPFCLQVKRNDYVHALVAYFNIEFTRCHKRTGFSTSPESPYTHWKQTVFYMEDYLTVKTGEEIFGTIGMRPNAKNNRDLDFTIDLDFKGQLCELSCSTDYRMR
# HTRA1 inhibitor – HTRA1 (human) protease inhibition; AID 504803; hit rate 0.5% among 340,000; Q92743; inhibition, % at 5.96 µM; recombinant HTRA1, FP-rhodamine activity-based probe, fluorescence polarization; in the data active = inhibition above about 36%;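 note: 0% = enzyme with DMSO and 100% = wells lacking enzyme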
# rCAG RNA binder – r(CAG) repeat RNA binding; TO-PRO-1 dye displacement fluorescence; inhibition, % at 3 µM; hit rate 1.3% among 370,000; AID 651821;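 active = inhibition above the plate cutoff, the mean of all test compounds on that plate plus 3 SD, cut at about 35% in these data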;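 note: 0% = DMSO alone and 100% = 100 µM mitoxantrone as full dye displacement; higher means more dye released from RNA so lower well fluorescence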
# mABHD4 FP – ABHD4 (mouse) inhibition, primary FP screen; purified mABHD4, FP-Rh probe fluorescence polarization; inhibition, % at 8.92 µM; hit rate 0.54% among 370,000; AID 720543;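 active = inhibition exceeding the mean over every tested compound plus 3 SD, cut at about 30% in these data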;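 note: 0% = plate median of compound wells and 100% = S159A mutant with DMSO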
# Target sequence (Q8VD66 whole entry, looked up): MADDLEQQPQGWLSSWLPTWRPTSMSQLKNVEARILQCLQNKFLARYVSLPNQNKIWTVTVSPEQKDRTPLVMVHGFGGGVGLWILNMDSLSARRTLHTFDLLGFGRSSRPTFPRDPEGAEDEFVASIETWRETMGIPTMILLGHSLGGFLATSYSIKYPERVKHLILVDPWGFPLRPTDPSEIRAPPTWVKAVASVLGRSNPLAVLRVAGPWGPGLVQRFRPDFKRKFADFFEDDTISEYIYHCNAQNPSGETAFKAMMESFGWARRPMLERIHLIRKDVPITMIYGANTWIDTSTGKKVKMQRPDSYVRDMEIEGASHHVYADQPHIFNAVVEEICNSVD
#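 Assay system: mouse ABHD4 enzyme, wild type / Also added: fluorescent activity-based probe FP-Rh / Doses: single nominal dose of 8.92 µM, 0.89% DMSO final / Timing: 45 min compound pre-incubation plus 60 min probe step, 25 °C / Signal: FP readout, ex 525 nm / em 598 nm / Control set: S159A mutant/DMSO as 100%, compound-well median as 0%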
# SIAE confirm – human SIAE inhibition, confirmation. shares compounds with SIAE primary. hit rate 13% among 2,300. inhibition, % at 9.66 µM. SIAE FP-Rh activity-based probe, fluorescence polarization;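 active = mean inhibition of the replicates above the hit cutoff set in the primary screen, cut at about 17% in these data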;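 note: 0% = SIAE with DMSO and probe and 100% = probe without SIAE; inhibitors lower polarization as more probe stays unbound to SIAE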
# * hit, by the source's call; . = no result given. Most compounds without a hit are left out; they make up all but 3.3% or so of the library.
SMILES,SIAE primary,PRMT1 inh,HTRA1 inhibitor,rCAG RNA binder,mABHD4 FP,SIAE confirm
C=C1CCN(c2ccc(C(=O)NCCC)cc2[N+](=O)[O-])CC1,-2.4,0.1,-12.6,-4.8,5.3,.
CC(C)CC(=O)Nc1nnc(-c2ccco2)s1,18.3*,-0.5,1.2,1.3,-7.5,-1.4
O=C(CCC(=O)N(CC(=O)NC1CCCC1)c1cccc(F)c1)Nc1nccs1,17.9*,1.4,4.2,-0.9,4.3,-1.6
COc1cc(O)c(C(C)=O)cc1OC,2.8,3.4,4.7,4.4,-11.5,.
Cc1[nH]n(-c2ccccc2)c(=O)c1/C=N/c1nn[nH]n1,5.2,-1.5,.,3.2,0.1,.
Cc1cc2nc(-c3ccco3)c(CC(C)(C)C)n2c(C)c1Br,5.5,6.4,.,15.1,6.7,.
CCOC(=O)[C@H]1[C@H]2COc3ccc(C)cc3[C@@H]2N2C(=O)c3cc(Br)ccc3NC(=O)[C@@]12C,-14.7,-0.9,-32.0,0.0,-22.0,.
Cc1ccc(S(=O)(=O)/N=C(/NC(=S)Nc2ccccc2)c2ccccc2)cc1,3.8,-2.4,-20.1,4.2,-12.6,.
COc1ccc(NC(=O)CC2SC(=NCC3CCCO3)NC2=O)cc1 (stereo not drawn),17.4*,2.3,-0.3,2.0,1.2,-3.3
CCCCCCCCN1C(=O)[C@@H](CC(=O)N2CCC(c3ccccc3)CC2)C[C@@]2(C(=O)OC)C1=C[C@H](C1CCCC1)O[C@@H]2C,-0.6,-2.8,.,2.8,0.4,.
CCN(c1nc(C)cc(OC)n1)S(=O)(=O)c1ccccc1,17.7*,-1.5,1.2,3.8,-3.4,3.7
CC(=O)c1ccc(OCc2cn(CC(=O)c3ccc(O)cc3)nn2)cc1,0.1,1.2,-1.2,3.3,8.2,.
O=C1OC(c2ccccc2)=NC12CC2c1ccc(Cl)cc1 (stereo not drawn),23.2*,-1.5,7.5,2.7,-1.1,70.1*
Brc1ccc(-c2nn3c(-c4ccccc4)nnc3s2)cc1,0.4,0.2,.,7.0,2.2,.
O=C(NNC(=S)Nc1ccc(Cl)cc1Cl)c1cccnc1,20.1*,-1.7,-2.7,16.6,10.3,2.1
O=C(Nc1cccnc1)C1Cc2c(-c3ccccc3Oc3ccccc3)ccnc2O1 (stereo not drawn),-3.0,4.2,.,2.6,-4.2,.
O=C(CSc1nc2ccc(Cl)cc2[nH]1)Nc1ccc2[nH]c(=O)[nH]c2c1,17.9*,5.1,-5.0,12.2,6.2,2.5
CCN(CC)C(=O)CC[C@@H]1CC[C@]2(CCCN(Cc3ccccc3)C2)O1,-2.7,3.1,.,1.6,-8.0,.
CC(=O)Nc1ccc(S(=O)(=O)Nc2ccc(Cl)cn2)cc1,87.7*,-0.5,-2.3,-1.5,-0.9,2.7
COc1cccc(C(=O)/C=C/Nc2cc(C)ccc2O)c1,22.8*,-0.1,5.3,13.0,7.4,-4.1
Nc1c(C(=O)Nc2ccccc2)sc2nc3c(c(-c4ccco4)c12)CCC3,0.7,6.9,7.0,11.4,14.5,.
Cc1cc(NC(=O)c2ccc(Cl)cc2)c(C)cc1O,3.9,-5.2,3.0,-1.9,3.5,.
Cn1c(=O)oc2cc(S(=O)(=O)N3CCC(C(=O)N4CCN(c5ccc(F)cc5)CC4)CC3)ccc21,19.5*,-2.5,5.2,-2.5,3.0,5.4
COc1ccc(S(=O)(=O)n2nc(OC(=O)C3CCCCC3)cc2N)cc1,43.3*,-0.2,-7.7,-3.2,-2.7,49.6*
Cc1ccc(S(=O)(=O)n2nc(OC(=O)c3ccco3)cc2N)cc1,1.0,9.6,1.0,2.8,11.9,.
SMILES,SIAE primary,PRMT1 inh,HTRA1 inhibitor,rCAG RNA binder,mABHD4 FP,SIAE confirm
O=C(O)c1cc(NS(=O)(=O)c2ccc3ccccc3c2)ccc1O,2.0,-0.9,-11.5,13.1,-11.0,.
CCC(CC)C(=O)NCc1ccc2c(c1)cc(C)n2C,5.8,5.8,13.7,0.2,9.5,.
C#CCNC(=O)C[C@@H]1C(=O)N(Cc2ccc(OC)cc2)C2=CCN(C(=O)OC(C)(C)C)C[C@]21C(=O)OCC,2.8,-1.1,.,1.6,11.2,.
CCOc1ccc(NC(=O)CCC(=O)Nc2cc(OC)c(NC(=O)c3ccco3)cc2OC)cc1,19.0*,2.9,4.0,-0.6,2.9,6.9
CC(Sc1nc(N2CCCCC2)c2c(c1C#N)CCCC2)C(=O)O (stereo not drawn),22.3*,3.0,-7.0,33.3,-4.2,-1.0
C=CCN=C1NC(c2cccc(C(F)(F)F)c2)C(C(=O)OC)=C(C)N1Cc1ccccc1C(F)(F)F (stereo not drawn),8.1,-5.6,.,0.3,14.0,.
O=C(COc1ccc2c(c1)OCO2)Nc1nncs1,12.7,1.4,-0.1,4.5,5.6,.
Cc1c([N+](=O)[O-])cc(N2C(=O)C=CC2=O)cc1[N+](=O)[O-],.,.,3.2,.,.,.
O=[N+]([O-])c1cc(C(F)(F)F)ccc1NCCc1c[nH]c2ccc(O)cc12,17.3*,5.9,11.8,17.2,-8.3,2.5
Cc1ccc(-c2cnc(SCCNC(=O)c3ccco3)[nH]2)cc1,17.3*,-0.5,3.4,-5.4,-6.0,0.8
NC(=O)c1cc(S(=O)(=O)N2CCCC2)ccc1OCCOc1ccccc1F,21.3*,0.7,-3.2,0.6,8.2,0.7
O=C(NCCCc1ccccc1)[C@H](CO)NC1(C(=O)NCCc2c[nH]c3ccccc23)CCCCC1,6.7,3.3,.,.,2.4,.
CN(C)c1cccc(CNC(=O)c2csc([C@@H]3O[C@H](CO)[C@H](O)[C@H](O)[C@H]3O)n2)c1,19.9*,-4.4,.,3.9,3.2,6.4
O=C1NC[C@H](c2ccccc2)OC(=O)[C@H](Cc2ccc(F)cc2)C/C=C\C[C@H]1CC(=O)N(CCO)Cc1ccccc1,9.4,-0.1,-13.8,5.1,-4.4,.
COc1ccccc1CNc1nc(NCc2ccccc2OC)c2sccc2n1,20.2*,-2.7,.,3.6,14.6,12.6
CCCCN(CC)CCCNC(=O)c1cn(C)c(=O)c2c1c1ccccc1n2C,18.6*,-1.2,-0.5,2.4,-1.4,-2.9
CCN(CC(=O)NCc1ccc(Cl)cc1)C(=O)CCC(=O)c1ccc(F)cc1,20.3*,-2.3,-4.0,-4.3,2.5,-2.5
CC(C)NC(=S)Nc1ccc2cn[nH]c2c1,19.2*,-0.8,8.9,0.3,0.1,-6.0
COc1cccc(C=NN2CCCCCC2)c1OC,20.7*,0.3,8.0,1.1,7.6,2.2
NC1=[N+](Cc2ccccc2)C(Cc2ccccc2)C2C(=C3CCCCC3n3c(=O)n(-c4ccccc4)c(=O)n32)N1 (stereo not drawn),-0.9,1.4,.,17.5,22.3,.
COc1ccc(OCc2cc(C(=O)N3CCCC(OC)C3)no2)c2ccccc12 (stereo not drawn),6.9,2.5,-12.5,-3.7,2.9,.
COC(=O)c1cc(C2(c3c[nH]c4ccccc34)CCN(C(=O)OC(C)(C)C)CC2)n2ccccc12,-2.8,-1.7,.,11.0,-29.9,.
Cc1[nH]c2ccccc2c1/C=N/Nc1nc(Nc2ccccc2)nc(N2CCOCC2)n1,31.8*,-0.9,-3.4,11.6,12.1,16.7
COc1ccccc1N1CCN(/N=C/c2cc(OC)c(O)c(OC)c2)CC1,20.2*,1.8,1.9,-5.7,7.0,-2.0

# Screening data (PubChem BioAssay)
